According to ChEMBL document CHEMBL1687758, “Azithromycin alters macrophage phenotype and pulmonary compartmentalization during lung infection with Pseudomonas” (2010):
The source made the active and inactive calls.

Columns and labels:
Mus musculus [1] = assay: Immunomodulatory activity in Pseudomonas aeruginosa M57-15 infected C57BL/6 mouse lung assessed as increase of mannose receptor expression in lung digest at 0.16 g/kg, po measured after 7 days by flow cytometry; assay type: functional, organism-based
In short: (§1)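 Oral gavage of 0.16 g/kg daily (2% methylcellulose vehicle) began 4 days before intratracheal bead infection (1 × 105 to 2 × 10^5 CFU). On days 3, 7 and 14, cells were taken from lavage (0.3 mM EDTA buffer) and from collagenase/DNase lung digest (1 h, 37°C). Cells were stained for CD11b, CD11c, Gr-1, CD4, CD80, MHC-II and MR, with more than 50,000 events acquired. Counts were gated percent × manual cell count.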

Mus musculus [2] = assay: Immunomodulatory activity in Pseudomonas aeruginosa M57-15 infected C57BL/6 mouse lung assessed as increase of total cells in lung digest at 0.16 g/kg, po measured by flow cytometry
Mus musculus [3] = assay: Immunomodulatory activity in Pseudomonas aeruginosa M57-15 infected C57BL/6 mouse lung assessed as increase of MHC2 expression in CD11b+ Gr1+ cells in lung digest at 0.16 g/kg, po measured after 7 days by flow cytometry; assay type: functional, organism-based; in short: as §1
Mus musculus [4] = assay: Immunomodulatory activity in Pseudomonas aeruginosa M57-15 infected C57BL/6 mouse lung assessed as increase of mannose receptor expression in CD11b+ Gr1+ cells in lung digest at 0.16 g/kg, po measured after 7 days by flow cytometry; assay type: functional, organism-based; in short: as §1

Measured: Activity

CC[C@H]1OC(=O)[C@H](C)[C@@H](O[C@H]2C[C@@](C)(OC)[C@@H](O)[C@H](C)O2)[C@H](C)[C@@H](O[C@@H]2O[C@H](C)C[C@H](N(C)C)[C@H]2O)[C@](C)(O)C[C@@H](C)CN(C)[C@H](C)[C@@H](O)[C@]1(C)O [AZITHROMYCIN]
active: all assays above
